In ChEMBL document CHEMBL1122233, “Antihypertensive 9-substituted 1-oxa-4,9-diazaspiro[5.5]undecan-3-ones” (J Med Chem, 1983):

Legend:
Format in all cases: functional, Artery
Details in all cases: route oral
[1] = system: Rattus norvegicus; assay: Percentage fall in systolic blood pressure after 3 hr at 0.31 mg/kg given perorally
Outline: (§1)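 Male Okamoto-Aoki spontaneously hypertensive rats, trained, in groups of four matched for mean systolic pressure; five treated groups and one vehicle control run concurrently. Oral dosing in water (solution or suspension, 0.1 mL/10 g) on two consecutive mornings. On day 2, rats were restrained at 30.0 ± 1.0 °C and tail-cuff systolic pressure recorded at 1–4 h; percent fall versus control, 1-tail t test, p ≤ 0.05.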

[2] = system: Rattus norvegicus; assay: Percentage fall in systolic blood pressure after 1 hr at 0.31 mg/kg given perorally; outline: as §1
[3] = system: Rattus norvegicus; assay: Percentage fall in systolic blood pressure after 1 hr at 1.25 mg/kg given perorally; outline: as §1
[4] = system: Rattus norvegicus; assay: Percentage fall in systolic blood pressure after 2 hr at 0.31 mg/kg given perorally; outline: as §1
[5] = system: Rattus norvegicus; assay: Percentage fall in systolic blood pressure after 2 hr at 1.25 mg/kg given perorally; outline: as §1
[6] = system: Rattus norvegicus; assay: Percentage fall in systolic blood pressure after 4 hr at 0.31 mg/kg given perorally; outline: as §1
[7] = system: Rattus norvegicus; assay: Percentage fall in systolic blood pressure after 4 hr at 1.25 mg/kg given perorally; outline: as §1
[8] = system: Rattus norvegicus; assay: Percentage fall in systolic blood pressure after 3 hr at 1.25 mg/kg given perorally; outline: as §1

## COc1cc2nc(N3CCN(C(=O)c4ccco4)CC3)nc(N)c2cc1OC [PRAZOSIN]
[1]
  Decrease in SBP: 21%
[2]
  Decrease in SBP: 19%
[3]
  Decrease in SBP: 26%
[4]
  Decrease in SBP: 31%
[5]
  Decrease in SBP: 46%
[6]
  Decrease in SBP: 26%
[7]
  Decrease in SBP: 31%
[8]
  Decrease in SBP: 36%
